Experimental findings from paper PMC7199890 (European journal of medicinal chemistry, 2019) are described below.

Molecules are shown by their SMILES. Where a name gives a salt, the structure may show the parent alone. Where only a bound is given, the exact number is not on record here.

The target of one experiment is hA2AAR (Homo sapiens, UniProt P29274). As to the kind of experiment: Radioligand binding. The following applies: selectivity ratio of Ki values.
The next experiment has as its target T1, hA3AR (Homo sapiens, UniProt P0DMS8).
T1 sequence (P0DMS8 1-318): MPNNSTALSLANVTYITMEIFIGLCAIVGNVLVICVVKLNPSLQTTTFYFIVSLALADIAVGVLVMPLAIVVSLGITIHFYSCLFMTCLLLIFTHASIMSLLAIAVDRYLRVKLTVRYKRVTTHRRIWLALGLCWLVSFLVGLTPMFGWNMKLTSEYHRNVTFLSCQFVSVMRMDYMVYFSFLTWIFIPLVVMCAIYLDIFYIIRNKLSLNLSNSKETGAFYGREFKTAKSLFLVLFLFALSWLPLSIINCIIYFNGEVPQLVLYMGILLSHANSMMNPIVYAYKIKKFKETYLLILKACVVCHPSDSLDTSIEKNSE
As to the kind of experiment: Radioligand binding. The following applies: selectivity ratio of Ki values. The gist of the method:
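Displacement of [125I]AB-MECA binding on membranes from CHO cells expressing recombinant hA3AR. […] ADA (3 units/mL) was present during membrane preparation, a 30 min 30 °C preincubation and radioligand incubation. DMSO was ≤2% final. At least six competitor concentrations spanning 3 log units were used. Incubations ended by GF/B filtration and three rinses.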

hA2AAR, sequence (P29274 whole entry): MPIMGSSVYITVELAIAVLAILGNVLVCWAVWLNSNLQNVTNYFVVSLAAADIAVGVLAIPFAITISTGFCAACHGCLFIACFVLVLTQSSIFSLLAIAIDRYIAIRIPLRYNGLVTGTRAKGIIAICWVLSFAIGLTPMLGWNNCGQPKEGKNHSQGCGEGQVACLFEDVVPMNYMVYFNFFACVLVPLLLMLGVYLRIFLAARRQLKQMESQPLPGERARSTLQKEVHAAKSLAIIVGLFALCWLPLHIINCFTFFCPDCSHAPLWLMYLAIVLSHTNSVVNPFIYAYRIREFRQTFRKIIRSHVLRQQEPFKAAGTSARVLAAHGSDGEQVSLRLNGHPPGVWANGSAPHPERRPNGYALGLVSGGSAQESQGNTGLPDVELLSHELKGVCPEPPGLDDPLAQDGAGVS

Consider `Cn1cc2c(nc(NC(=O)Nc3ccc(CC(=O)NCCCNC(=O)OC(C)(C)C)cc3)n3nc(-c4ccco4)nc23)n1` [Compound 4, tert-Butyl (3-(2-(4-(3-(2-(furan-2-yl)-8-methyl-8H-pyrazolo [4,3-e][1,2,4]triazolo[1,5-c]pyrimidin-5-yl)ureido)phenyl)acetamido)propyl)carbamate], for which the hA1/hA2A at hA2AAR is >66. On hA3AR, the hA1/hA3 was >3636 and the hA2A/hA3 came to 54.5.

On to `C#CCCCC(=O)Nc1nc2nn(C)cc2c2nc(-c3ccco3)nn12` [Compound 20, N-(2-(furan-2-yl)-8-methyl-8H-pyrazolo[4,3-e][1,2,4]triazolo[1,5-c]pyrimidin-5-yl)hex-5-ynamide], for which the hA2A/hA3 at hA3AR worked out at 48.4.

Consider `Cn1cc2c(nc(NC(=O)Nc3ccc(CC(=O)NCCOCCOCCN)cc3)n3nc(-c4ccco4)nc23)n1.O=C(O)C(F)(F)F` [Compound 12, 2-(2-(2-(2-(4-(3-(2-(furan-2-yl)-8-methyl-8H-pyrazolo[4,3-e][1,2,4]triazolo[1,5-c]pyrimidin-5-yl)ureido)phenyl)acetamido)ethoxy)ethoxy)ethanamine trifluoroacetate salt], for which the hA1/hA2A at hA2AAR was >37.4. For the same molecule, at hA3AR, the hA1/hA3 is on record as >520 and the hA2A/hA3 is 14.

For the molecule `Cn1cc2c(nc(NC(=O)Nc3ccc(CC(=O)NCCCOCCOCCOCCCNC(=O)OC(C)(C)C)cc3)n3nc(-c4ccco4)nc23)n1` [Compound 8, tert-Butyl (1-(4-(3-(2-(furan-2-yl)-8-methyl-8H-pyrazolo [4,3-e][1,2,4]triazolo[1,5-c]pyrimidin-5-yl)ureido)phenyl)-2-oxo-7,10,13-trioxa-3-azahexadecan-16-yl)carbamate], the hA1/hA2A at hA2AAR is >30.5. Moreover, on hA3AR, the hA1/hA3 is >121.3 and the hA2A/hA3 stood at 3.9.

On to `C#CCCCCCC(=O)Nc1nc2nn(C)cc2c2nc(-c3ccco3)nn12` [Compound 22, N-(2-(furan-2-yl)-8-methyl-8H-pyrazolo[4,3-e][1,2,4]triazolo[1,5-c]pyrimidin-5-yl)oct-7-ynamide], for which the hA1/hA2A on hA2AAR is listed as >20.7. Besides, at hA3AR, the hA1/hA3 is >781 and the hA2A/hA3 is recorded as 37.6.

Regarding `Cn1cc2c(nc(NC(=O)Nc3ccc(CC(=O)NCCCCCN)cc3)n3nc(-c4ccco4)nc23)n1` [Compound 11, N-(5-aminopentyl)-2-(4-(3-(2-(furan-2-yl)-8-methyl-8H-pyrazolo[4,3-e][1,2,4]triazolo[1,5-c]pyrimidin-5-yl)ureido)phenyl) acetamide trifluoroacetate salt], the hA1/hA2A on hA2AAR is listed as >49. Further, on hA3AR, the hA1/hA3 is given as >3759 and the hA2A/hA3 was 76.3.

Regarding `Cn1cc2c(nc(NC(=O)Nc3ccc(CC(=O)NCCCCCNC(=O)OC(C)(C)C)cc3)n3nc(-c4ccco4)nc23)n1` [Compound 6, tert-Butyl (5-(2-(4-(3-(2-(furan-2-yl)-8-methyl-8H-pyrazolo [4,3-e][1,2,4]triazolo[1,5-c]pyrimidin-5-yl)ureido)phenyl)acetamido)pentyl)carbamate], the hA1/hA2A at hA2AAR is given as >26.5. Also, at hA3AR, the hA1/hA3 is listed as >2237 and the hA2A/hA3 is given as 84.1.

For `Cn1cc2c(nc(NC(=O)Nc3ccc(CC(=O)NCCCCN)cc3)n3nc(-c4ccco4)nc23)n1` [Compound 10, N-(4-aminobutyl)-2-(4-(3-(2-(furan-2-yl)-8-methyl-8H-pyrazolo[4,3-e][1,2,4]triazolo[1,5-c]pyrimidin-5-yl)ureido)phenyl) acetamide trifluoroacetate salt], the hA1/hA2A at hA2AAR is on record as >58. Moreover, on hA3AR, the hA1/hA3 is recorded as >1666 and the hA2A/hA3 worked out at 28.6.

With `Cn1cc2c(nc(NC(=O)Nc3ccc(CC(=O)O)cc3)n3nc(-c4ccco4)nc23)n1` [Compound 3, 2-(4-(3-(2-(furan-2-yl)-8-methyl-8H-pyrazolo [4,3-e] [1,2,4]triazolo[1,5-c]pyrimidin-5-yl)ureido)phenyl)acetic acid], at hA2AAR, the hA1/hA2A is listed as >10.
